{
  "source": "ChEMBL document CHEMBL1629469",
  "about": "“Pharmacophore model for pentamidine analogs active against Plasmodium falciparum” (Eur J Med Chem, 2010)",
  "key": {"Plasmodium falciparum [1]": {"system": "Plasmodium falciparum", "test": "Antimalarial activity against chloroquine and pyrimethamine -resistant Plasmodium falciparum K1 after 48 hrs by [3H]hypoxanthine incorporation assay", "format": "functional, organism-based", "outline": "(§1)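 Asexual erythrocytic parasites in human red cells (1.25% hematocrit, 0.3% parasitemia) exposed to serial drug dilutions in RPMI 1640 with Hepes, AlbuMAX II, bicarbonate and neomycin. Incubation at 37 C under 93% N2/4% CO2/3% O2; [3H]hypoxanthine added after 48 h, then 24 h more. Incorporation counted by scintillation. IC50 taken from sigmoidal curves; four independent runs, each in duplicate; DMSO below 1%.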"}, "Plasmodium falciparum [2]": {"system": "Plasmodium falciparum", "test": "Antimalarial activity against drug -sensitive Plasmodium falciparum NF54 after 48 hrs by [3H]hypoxanthine incorporation assay", "format": "functional, organism-based", "outline": "as §1"}},
  "data": [
    {"smiles": "COc1cc(C2=NCCN2)ccc1OCCCCCOc1ccc(C2=NCCN2)cc1OC", "values": [
      {"measurement": "IC50", "setting": "Plasmodium falciparum [1]", "result": 24, "unit": "nM"},
      {"measurement": "IC50", "setting": "Plasmodium falciparum [2]", "result": 112, "unit": "nM"}
    ]},
    {"smiles": "CCOC(=O)c1cc(C(=N)NC(C)C)ccc1OCCCCCOc1ccc(C(=N)NC(C)C)cc1C(=O)OCC", "values": [
      {"measurement": "IC50", "setting": "Plasmodium falciparum [1]", "result": 14.5, "unit": "nM"},
      {"measurement": "IC50", "setting": "Plasmodium falciparum [2]", "result": 28.2, "unit": "nM"}
    ]},
    {"smiles": "N=C(N)c1ccc(OCCCCCOc2ccc(C(=N)N)c(O)c2)cc1O", "values": [
      {"measurement": "IC50", "setting": "Plasmodium falciparum [1]", "result": 631, "unit": "nM"},
      {"measurement": "IC50", "setting": "Plasmodium falciparum [2]", "result": 407, "unit": "nM"}
    ]},
    {"smiles": "Fc1cc(OCCCCCOc2ccc(C3=NCCN3)c(F)c2)ccc1C1=NCCN1", "values": [
      {"measurement": "IC50", "setting": "Plasmodium falciparum [1]", "result": 8.51, "unit": "nM"},
      {"measurement": "IC50", "setting": "Plasmodium falciparum [2]", "result": 50.1, "unit": "nM"}
    ]},
    {"smiles": "CCOC(=O)c1cc(C(=N)N)ccc1OCCCCCOc1ccc(C(=N)N)cc1C(=O)OCC", "values": [
      {"measurement": "IC50", "setting": "Plasmodium falciparum [1]", "result": 26.3, "unit": "nM"},
      {"measurement": "IC50", "setting": "Plasmodium falciparum [2]", "result": 97.7, "unit": "nM"}
    ]},
    {"smiles": "CCOC(=O)c1cc(C2=NCCN2)ccc1OCCCCCOc1ccc(C2=NCCN2)cc1C(=O)OCC", "values": [
      {"measurement": "IC50", "setting": "Plasmodium falciparum [1]", "result": 33.1, "unit": "nM"},
      {"measurement": "IC50", "setting": "Plasmodium falciparum [2]", "result": 234, "unit": "nM"}
    ]},
    {"smiles": "CCOC(=O)c1cc(C(=N)N)ccc1OCCCCCOc1ccc(C(=N)N)cc1C(N)=O", "values": [
      {"measurement": "IC50", "setting": "Plasmodium falciparum [1]", "result": 17, "unit": "nM"},
      {"measurement": "IC50", "setting": "Plasmodium falciparum [2]", "result": 120, "unit": "nM"}
    ]},
    {"smiles": "N=C(N)c1ccc(OCCCCCOc2ccc(C(=N)N)cc2C(N)=O)c(C(N)=O)c1", "values": [
      {"measurement": "IC50", "setting": "Plasmodium falciparum [1]", "result": 47.9, "unit": "nM"},
      {"measurement": "IC50", "setting": "Plasmodium falciparum [2]", "result": 302, "unit": "nM"}
    ]},
    {"smiles": "CC(=N)Nc1ccc(OCCCCCOc2ccc(NC(C)=N)cc2)cc1", "values": [
      {"measurement": "IC50", "setting": "Plasmodium falciparum [1]", "result": 57.5, "unit": "nM"},
      {"measurement": "IC50", "setting": "Plasmodium falciparum [2]", "result": 468, "unit": "nM"}
    ]},
    {"smiles": "N/N=C(\\N)c1ccc(OCCCCCOc2ccc(/C(N)=N/N)cc2)cc1", "values": [
      {"measurement": "IC50", "setting": "Plasmodium falciparum [1]", "result": 562, "unit": "nM"},
      {"measurement": "IC50", "setting": "Plasmodium falciparum [2]", "result": 282, "unit": "nM"}
    ]},
    {"smiles": "CC(C)NC(=N)c1ccc(OCCCCCOc2ccc(C(=N)NC(C)C)c(O)c2)cc1O", "values": [
      {"measurement": "IC50", "setting": "Plasmodium falciparum [1]", "result": 741, "unit": "nM"},
      {"measurement": "IC50", "setting": "Plasmodium falciparum [2]", "result": 955, "unit": "nM"}
    ]},
    {"smiles": "Oc1cc(OCCCCCOc2ccc(C3=NCCN3)c(O)c2)ccc1C1=NCCN1", "values": [
      {"measurement": "IC50", "setting": "Plasmodium falciparum [1]", "result": 123, "unit": "nM"},
      {"measurement": "IC50", "setting": "Plasmodium falciparum [2]", "result": 58.9, "unit": "nM"}
    ]},
    {"smiles": "CC(C)NC(=N)c1ccc(OCCCCCOc2ccc(C(=N)NC(C)C)c(F)c2)cc1F", "values": [
      {"measurement": "IC50", "setting": "Plasmodium falciparum [1]", "result": 646, "unit": "nM"},
      {"measurement": "IC50", "setting": "Plasmodium falciparum [2]", "result": 191, "unit": "nM"}
    ]},
    {"smiles": "CNC(=N)c1ccc(OCCCCCOc2ccc(C(=N)NC)cc2)cc1", "values": [
      {"measurement": "IC50", "setting": "Plasmodium falciparum [1]", "result": 5.01, "unit": "nM"},
      {"measurement": "IC50", "setting": "Plasmodium falciparum [2]", "result": 26.9, "unit": "nM"}
    ]},
    {"smiles": "N=C(N)c1ccc(OCCCCCOc2ccc(C(=N)N)c(F)c2)cc1F", "values": [
      {"measurement": "IC50", "setting": "Plasmodium falciparum [1]", "result": 18.2, "unit": "nM"},
      {"measurement": "IC50", "setting": "Plasmodium falciparum [2]", "result": 81.3, "unit": "nM"}
    ]},
    {"smiles": "CN1CCN=C1c1ccc(OCCCCCOc2ccc(C3=NCCN3C)cc2)cc1", "values": [
      {"measurement": "IC50", "setting": "Plasmodium falciparum [1]", "result": 501, "unit": "nM"},
      {"measurement": "IC50", "setting": "Plasmodium falciparum [2]", "result": 204, "unit": "nM"}
    ]},
    {"smiles": "N=C(N)c1ccc(SCCCCCSc2ccc(C(=N)N)cc2)cc1", "values": [
      {"measurement": "IC50", "setting": "Plasmodium falciparum [1]", "result": 23.4, "unit": "nM"},
      {"measurement": "IC50", "setting": "Plasmodium falciparum [2]", "result": 34.7, "unit": "nM"}
    ]},
    {"smiles": "N=C(Nc1ccc(OCCCCCOc2ccc(NC(=N)c3ccccc3)cc2)cc1)c1ccccc1", "values": [
      {"measurement": "IC50", "setting": "Plasmodium falciparum [1]", "result": 245, "unit": "nM"},
      {"measurement": "IC50", "setting": "Plasmodium falciparum [2]", "result": 34.7, "unit": "nM"}
    ]},
    {"smiles": "N=C(N)c1ccc(OCCCCCOc2ccc(C(=N)N)cc2Cl)c(Cl)c1", "values": [
      {"measurement": "IC50", "setting": "Plasmodium falciparum [1]", "result": 32.4, "unit": "nM"},
      {"measurement": "IC50", "setting": "Plasmodium falciparum [2]", "result": 105, "unit": "nM"}
    ]},
    {"smiles": "N=C(N)c1ccc(OCCCCCOc2ccc(C(=N)N)cc2Br)c(Br)c1", "values": [
      {"measurement": "IC50", "setting": "Plasmodium falciparum [1]", "result": 18.2, "unit": "nM"},
      {"measurement": "IC50", "setting": "Plasmodium falciparum [2]", "result": 52.5, "unit": "nM"}
    ]},
    {"smiles": "c1cc(C2=NCCN2)ccc1OCCCCCOc1ccc(C2=NCCN2)cc1", "values": [
      {"measurement": "IC50", "setting": "Plasmodium falciparum [1]", "result": 3.39, "unit": "nM"},
      {"measurement": "IC50", "setting": "Plasmodium falciparum [2]", "result": 34.7, "unit": "nM"}
    ]},
    {"smiles": "N=C(N)c1ccc(OCCCCCOc2ccc(C(=N)N)cc2)cc1", "note": "[PENTAMIDINE]", "values": [
      {"measurement": "IC50", "setting": "Plasmodium falciparum [1]", "result": 12.3, "unit": "nM"},
      {"measurement": "IC50", "setting": "Plasmodium falciparum [2]", "result": 56.2, "unit": "nM"}
    ]}
  ]
}
